Each block holds one molecule with its values, some of them ahead of it. Bridge positions count the residues as written; N and C are the ends. Peptide text beside a SMILES is read from it.
Experiments:
[1] = tested on: Wnt1-mediated β-catenin signaling; test: TOPbrite dual-luciferase reporter assay, inhibition of Wnt1-mediated signaling; type: cell-based, human; settings: HEK293 TOPbrite cells transfected with Wnt1; treatment 6 h before measurement
In short: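 Wnt1 construct was transfected with FuGENE HD into TOPbrite/Renilla HEK293 cells (DMEM/F12, 10% FBS, hygromycin, 37 °C), seeded 24 h earlier, then incubated 24–48 h. Linker peptides or LRP6 Fabs were added 6 h before reading. Dual-Glo firefly/Renilla luminescence ratio was calculated, in some instances normalized to nontreated controls.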

LRP6E1E2 = test: ELISA competition assay of Wnt.cys peptides with Fab YW210 for LRP6E1E2; type: binding, human; settings: LRP6E1E2 constant at 3x EC50, serial dilution of YW210
Reck = test: ELISA binding of linker peptides to Reck; settings: immobilised biotinylated peptide
In short: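 Neutravidin-coated (5 μg/mL) plates blocked with 0.5% BSA/PBS for 2 h at room temperature, then loaded with 1 μg biotinylated linker peptide per well. Serial dilutions of His-tagged Reck in PBS/0.5% BSA/0.05% Tween 20 were incubated for 45 min at room temperature. After washing, bound protein was detected with HRP anti-His (1:5,000, 45 min) and TMB, reading absorbance at 450 nm.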

[2] = tested on: HEK293 TOPbrite reporter cells, β-catenin signaling; type: cell-based, human; settings: transfection of 0 to 25 ng construct, 24 to 48 h; normalized to empty vector
In short: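 HEK293 cells carried a stable firefly TOPbrite Wnt reporter plus pRL-SV40 Renilla and were kept in DMEM/F12 (50:50) with 10% FBS, GlutaMAX and 40 μg/mL hygromycin at 37 °C, 5% CO2. Cells were seeded at 20,000–40,000 per well, grown 24 h, then transfected with 0–25 ng Wnt or chimera construct using FuGENE HD. After 24–48 h, Dual-Glo firefly/Renilla ratio was normalized to empty vector.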

[3] = tested on: HEK293 luciferase reporter cells, phospho-LRP6 and active β-catenin; type: cell-based, human; settings: overexpression, 250 ng DNA, 24 h, Western blot
[4] = target: hLRP6_(E1E2) (residues 20 to 631), C-terminal hexahistidine-tag, for ELISA (human, UniProt O75581); test: ELISA
hLRP6_(E1E2) (residues 20 to 631), C-terminal hexahistidine-tag, for ELISA, sequence (O75581 20-631): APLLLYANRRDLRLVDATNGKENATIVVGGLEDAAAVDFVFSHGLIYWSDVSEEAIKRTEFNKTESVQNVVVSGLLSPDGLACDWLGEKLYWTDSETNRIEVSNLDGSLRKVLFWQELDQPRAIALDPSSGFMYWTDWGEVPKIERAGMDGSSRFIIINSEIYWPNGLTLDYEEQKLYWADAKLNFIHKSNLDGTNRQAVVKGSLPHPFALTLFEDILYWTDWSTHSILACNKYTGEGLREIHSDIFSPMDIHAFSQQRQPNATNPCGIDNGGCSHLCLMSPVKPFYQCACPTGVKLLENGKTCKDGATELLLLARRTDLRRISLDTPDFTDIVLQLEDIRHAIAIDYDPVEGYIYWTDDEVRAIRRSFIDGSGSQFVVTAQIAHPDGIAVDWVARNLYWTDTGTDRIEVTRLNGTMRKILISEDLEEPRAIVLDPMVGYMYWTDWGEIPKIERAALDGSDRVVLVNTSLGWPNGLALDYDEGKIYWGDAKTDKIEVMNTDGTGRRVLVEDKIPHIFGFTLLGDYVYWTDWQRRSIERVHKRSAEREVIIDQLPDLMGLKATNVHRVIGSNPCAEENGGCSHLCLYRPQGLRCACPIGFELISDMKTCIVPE

Molecule: YW210: Fab that binds predominantly to the LRP6 E1 domain [reference compound]
inhibition of Wnt1-mediated β-catenin signaling [1]: inhibited Wnt1-induced signaling

Molecule: CC(C)C[C@@H]1NC(=O)[C@H](CCC(=O)O)NC(=O)[C@H](C)NC(=O)[C@H](CCCNC(=N)N)NC(=O)[C@H](CO)NC(=O)[C@H](C)NC(=O)[C@H](CCCNC(=N)N)NC(=O)[C@H](CC(N)=O)NC(=O)[C@H](CO)NC(=O)CNC(=O)[C@H](CCCNC(=N)N)NC(=O)[C@H](CC(N)=O)NC(=O)CNC(=O)[C@H](Cc2ccc(O)cc2)NC(=O)[C@H](CC(C)C)NC(=O)[C@H](C(C)C)NC(=O)[C@H](CCCNC(=N)N)NC(=O)[C@H](CO)NC(=O)[C@@H](NC(=O)CN)CSSC[C@@H](C(=O)N[C@H](C(=O)O)C(C)C)NC(=O)[C@H](CC(=O)O)NC(=O)[C@H](Cc2c[nH]cn2)NC(=O)[C@@H]2CCCN2C(=O)[C@H](CO)NC(=O)[C@@H]2CCCN2C(=O)[C@@H]2CCCN2C(=O)[C@H](CCCCN)NC(=O)[C@H](Cc2c[nH]cn2)NC(=O)[C@H](C)NC(=O)[C@@H]2CCCN2C(=O)[C@H](CC(=O)O)NC(=O)[C@H](CCC(=O)O)NC(=O)[C@@H]2CCCN2C(=O)[C@H](CCC(=O)O)NC(=O)[C@H](CC(C)C)NC(=O)[C@H](CCCNC(=N)N)NC(=O)[C@H](CC(C)C)NC1=O [W1.cys] (H-GCSRVLYGNRGSNRASRAELLRLEPEDPAHKPPSPHDCV-OH; disulfide 2-38; N-terminus and C-terminus assumed)
inhibition of Wnt1-mediated β-catenin signaling [1]: inhibited
competition of Fab YW210 with the peptide for LRP6E1E2 binding (LRP6E1E2): competed strongly

B1: Wnt3a: human Wnt3a, canonical, overexpressed (protein, UniProt P56704 19-352, looked up)
Protein Wnt-3a: SYPIWWSLAVGPQYSSLGSQPILCASIPGLVPKQLRFCRNYVEIMPSVAEGIKIGIQECQHQFRGRRWNCTTVHDSLAIFGPVLDKATRESAFVHAIASAGVAFAVTRSCAEGTAAICGCSSRHQGSPGKGWKWGGCSEDIEFGGMVSREFADARENRPDARSAMNRHNNEAGRQAIASHMHLKCKCHGLSGSCEVKTCWWSQPDFRAIGDFLKDKYDSASEMVVEKHRESRGWVETLRPRYTYFKVPTERDLVYYEASPNFCEPNPETGSFGTRDRTCNVSSHGIDGCDLLCCGRGHNARAERRREKCRCVFHWCCYVSCQECTRVYDVHTCK
β-catenin signaling induced by overexpression (TOPbrite) [2]: induced β-catenin signaling
LRP6 phosphorylation [3]: induced
accumulation of active (nonphosphorylated) β-catenin [3]: induced

B3: Wnt1: human Wnt1, canonical, overexpressed (protein, UniProt P04628 28-370, looked up)
Proto-oncogene Wnt-1: ANSSGRWWGIVNVASSTNLLTDSKSLQLVLEPSLQLLSRKQRRLIRQNPGILHSVSGGLQSAVRECKWQFRNRRWNCPTAPGPHLFGKIVNRGCRETAFIFAITSAGVTHSVARSCSEGSIESCTCDYRRRGPGGPDWHWGGCSDNIDFGRLFGREFVDSGEKGRDLRFLMNLHNNEAGRTTVFSEMRQECKCHGMSGSCTVRTCWMRLPTLRAVGDVLRDRFDGASRVLYGNRGSNRASRAELLRLEPEDPAHKPPSPHDLVYFEKSPNFCTYSGRLGTAGTAGRACNSSSPALDGCELLCCGRGHRTRTQRVTERCNCTFHWCCHVSCRNCTHTRVLHECL
β-catenin signaling induced by overexpression (TOPbrite) [2]: induced β-catenin signaling
LRP6 phosphorylation [3]: induced
accumulation of active (nonphosphorylated) β-catenin [3]: induced

The next lines start with the values.

competition of Fab YW210 with the peptide for LRP6E1E2 binding (LRP6E1E2): could not be outcompeted
Molecule: CSCC[C@@H]1NC(=O)[C@H](CCC(=O)O)NC(=O)[C@H](CO)NC(=O)[C@@H](NC(=O)[C@@H](N)CO)CSSC[C@@H](C(=O)N[C@H](C(=O)O)C(C)C)NC(=O)[C@H](CC(=O)O)NC(=O)[C@H](CCCNC(=N)N)NC(=O)[C@H](CCC(=O)O)NC(=O)[C@H]([C@@H](C)O)NC(=O)[C@@H]2CCCN2C(=O)[C@H](C(C)C)NC(=O)[C@H](CCCCN)NC(=O)[C@H](Cc2ccccc2)NC(=O)[C@H](Cc2ccc(O)cc2)NC(=O)[C@H]([C@@H](C)O)NC(=O)[C@H](Cc2ccc(O)cc2)NC(=O)[C@H](CCCNC(=N)N)NC(=O)[C@@H]2CCCN2C(=O)[C@H](CCCNC(=N)N)NC(=O)[C@H](CC(C)C)NC(=O)[C@H]([C@@H](C)O)NC(=O)[C@H](CCC(=O)O)NC(=O)[C@H](C(C)C)NC(=O)[C@H](Cc2c[nH]c3ccccc23)NC(=O)CNC(=O)[C@H](CCCNC(=N)N)NC(=O)[C@H](CO)NC(=O)[C@H](CCC(=O)O)NC(=O)[C@H](CCCNC(=N)N)NC(=O)[C@H](Cc2c[nH]cn2)NC(=O)[C@H](CCCCN)NC(=O)[C@H](CCC(=O)O)NC(=O)[C@H](C(C)C)NC(=O)[C@H](C(C)C)NC1=O [W3a.cys] (H-SCSEMVVEKHRESRGWVETLRPRYTYFKVPTERDCV-OH; disulfide 2-35; N-terminus and C-terminus assumed)

inhibition of Wnt1-mediated β-catenin signaling [1]: inhibited
competition of Fab YW210 with the peptide for LRP6E1E2 binding (LRP6E1E2): competed strongly
Molecule: CSCC[C@@H]1NC(=O)[C@H](C(C)C)NC(=O)[C@H](CCC(N)=O)NC(=O)[C@H](C(C)C)NC(=O)[C@@H](NC(=O)CN)CSSC[C@@H](C(=O)N[C@H](C(=O)O)C(C)C)NC(=O)[C@H](CC(=O)O)NC(=O)[C@H]([C@@H](C)O)NC(=O)[C@H](CCCNC(=N)N)NC(=O)[C@H]([C@@H](C)O)NC(=O)[C@H](C)NC(=O)[C@H](CCCNC(=N)N)NC(=O)[C@H](CCCNC(=N)N)NC(=O)[C@H](Cc2ccc(O)cc2)NC(=O)CNC(=O)[C@H](CCC(N)=O)NC(=O)[C@H](CCCNC(=N)N)NC(=O)[C@H](C)NC(=O)[C@H](C)NC(=O)[C@H]([C@@H](C)O)NC(=O)[C@H](Cc2ccccc2)NC(=O)[C@H](CC(N)=O)NC(=O)[C@H](C)NC(=O)CNC(=O)[C@H](CC(=O)O)NC(=O)[C@H](CCC(N)=O)NC(=O)[C@H]([C@@H](C)O)NC(=O)[C@H](C)NC1=O [W2b.cys] (H-GCVQVMATQDGANFTAARQGYRRATRTDCV-OH; disulfide 2-29; N-terminus and C-terminus assumed)

inhibition of Wnt1-mediated β-catenin signaling [1]: inhibited
binding to Reck (Reck): bound Reck
competition of Fab YW210 with the peptide for LRP6E1E2 binding (LRP6E1E2): partially
Molecule: CC[C@H](C)[C@@H]1NC(=O)[C@H](CCCCN)NC(=O)[C@H](CC(C)C)NC(=O)[C@H](Cc2ccccc2)NC(=O)[C@H]([C@@H](C)O)NC(=O)[C@@H]2CCCN2C(=O)[C@H](CCCNC(=N)N)NC(=O)[C@H](CCCCN)NC(=O)[C@H](CC(N)=O)NC(=O)[C@H](CCCNC(=N)N)NC(=O)[C@H](CO)NC(=O)[C@H](C)NC(=O)[C@H](CCCNC(=N)N)NC(=O)[C@H](C(C)C)NC(=O)[C@@H]2CCCN2C(=O)[C@H](CCC(=O)O)NC(=O)[C@H](C(C)C)NC(=O)[C@H](Cc2c[nH]cn2)NC(=O)[C@H](C(C)C)NC(=O)[C@@H](NC(=O)[C@@H](N)CCC(=O)O)CSSC[C@@H](C(=O)N[C@H](C(=O)O)C(C)C)NC(=O)[C@H](CC(=O)O)NC(=O)[C@H]([C@@H](C)O)NC(=O)[C@H](CC(=O)O)NC(=O)[C@H](CCSC)NC(=O)[C@@H]2CCCN2C(=O)[C@H](CCCCN)NC(=O)[C@H](CCCNC(=N)N)NC(=O)[C@H](Cc2ccc(O)cc2)NC(=O)[C@H](CO)NC(=O)[C@H](CC(C)C)NC(=O)[C@@H]2CCCN2C(=O)[C@H](CCCCN)NC(=O)[C@H](CCCCN)NC1=O [W7a.cys] (H-ECVHVEPVRASRNKRPTFLKIKKPLSYRKPMDTDCV-OH; disulfide 2-35; N-terminus and C-terminus assumed)

binding result [4]: binds
B2: YW210.09 Fab (Fab, V domains shown)
VH: EVQLVESGGGLVQPGGSLRLSCAASGFTFTNSYIHWVRQAPGKGLEWVGWITPYGGYTNYADSVKGRFTISADTSKNTAYLQMNSLRAEDTAVYYCARGSGHVNAVKNYGYVMDYWGQGTLVTVSS
VL: DIQMTQSPSSLSASVGDRVTITCRASQDVSTAVAWYQQKPGKAPKLLIYSASFLYSGVPSRFSGSGSGTDFTLTISSLQPEDFATYYCQQSYTTPPTFGQGTKVEIK

Reference: article PMC10089208 (Proceedings of the National Academy of Sciences of the …, 2023)
